Data taken from the EternaBench riboswitch data.

Tested on: MS2 coat protein
Assay: apparent Kd, MS2 coat protein; higher = weaker binding; RNA-MaP array; FMN 200 µM where present
How it was run: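 Apparent Kd: the median of filtered binding-curve fits from single clusters. Designs were transcribed on Illumina sequencing-chip clusters by stalled E. coli RNA polymerase and titrated with SNAP-549-labelled MS2 coat protein from 0.7 or 1.5 nM, doubling to 3 µM, in 100 mM Tris-HCl pH 7.5, 80 mM KCl, 4 mM MgCl2, BSA, DTT, yeast tRNA and Tween-20. Each series ran without and then with constant ligand, and green signal was normalised to red-channel RNA signal and control-cluster median Fmax.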

[1] = designed as: OFF switch for flavin mononucleotide, no ligand
[2] = ligand present: flavin mononucleotide, designed as: OFF switch for flavin mononucleotide
[3] = designed as: ON switch for flavin mononucleotide, no ligand
[4] = ligand present: flavin mononucleotide, designed as: ON switch for flavin mononucleotide

UAAACGUUCUAGAAGGUGCAUUUGUUAAACAAGCAAGGAUAUAGACAUGAGGAUCACCCAUGUCUAUUAGACAUCGGCCUACUU
apparent Kd [1]: 5.75 nM | apparent Kd [2]: 5.39 nM

UAAAUCUUGUAAGGAUAUACACGAGAUUCAAGUGUAGAAGGUACUUACAUGAGGAUCACCCAUGUAUACAUGGAUAAUAGAUAU
apparent Kd [3]: 211 nM | apparent Kd [4]: 64.5 nM

UAAAUUUUGUAAGGAUAUACACGAGAUUCAAGUGUAGAAGGUACUUACAUGAGGAUCACCCAUGUAUACAUGGAUAAUAGAUAU
apparent Kd [3]: 436 nM | apparent Kd [4]: 141 nM

UAACGACACGCAGGAUAUCUAACAUGAGGAUCACCCAUGUCAGAUGACAGGGUCGCUUUACUGGCAGAGAAGGGCGAUCGAUAC
apparent Kd [1]: 7.44 nM | apparent Kd [2]: 11.2 nM

UAAGUACGAGGAUAUACAUAGAUACAGAUACAUGUAGACGUACAUGAGGAUCACCCAUGUAGAAGGCGUAUAUA
apparent Kd [1]: 67.9 nM | apparent Kd [2]: 239 nM

UAAGUCGGAAGAUAAUAAUGAAUACAUGAGGAUCACCCAUGUAAGGAUAUGCAGUGGAAUACACUGCAGAAGGUACAUACCGAC
apparent Kd [1]: 16.1 nM | apparent Kd [2]: 21.4 nM

UAAUAGUGUGUUAGGAUAUGCUGGUCGAAAGAUCAGCAGAAGGAACAUGAGGAUCACCCAUGUAGAGUAUUUUA
apparent Kd [1]: 21.3 nM | apparent Kd [2]: 62.4 nM

UAAUCUCAGAUAGGAUAUAUAGGAUGAUUUAAGACCGAACAUGAGGAUCACCCAUGUGAUUAUUCGUAGAAGGAUCAAUGACCC
apparent Kd [3]: 122 nM | apparent Kd [4]: 114 nM

UAAUGAGAGCAGGAUAUCUUAUAAAUGUAUGAAAGAGAAGGGCUCACAUGAGGAUCACCCAUGUGGUCCUAGAU
apparent Kd [1]: 34 nM | apparent Kd [2]: 163 nM

UAAUGAUAAGCAGGAUAUACUACACAUGAGGAUCACCCAUGUGUGUGAUCCACUCUCGUAUGGUAGUAGAAGGGCUCAGAGUAC
apparent Kd [1]: 153 nM | apparent Kd [2]: 80.6 nM

UAAUUGUGAGGAUAUUCGUAGUUCUCGGAGACGAGAAUUACGGAGAAGGCACAUGAGGAUCACCCAUGUUCCUU
apparent Kd [1]: 18.3 nM | apparent Kd [2]: 96.1 nM

UAAUUUUGUCAAGGAUAUGUAAUAUAGAUUUGUAAACAUGAGGAUCACCCAUGUAUAUGGUGGGAACAGAAGGUGAAUGGAGAA
apparent Kd [1]: 196 nM | apparent Kd [2]: 171 nM

UACAAUCUAUCUGAGGAUAUCAUGAAAAAAACAUGAGGAUCACCCAUGUGCAGGAAAACUGCAUAUGAGAAGGCAGAUAGAUUGC
apparent Kd [3]: 671 nM | apparent Kd [4]: 29.3 nM

UACAAUCUAUCUGAGGAUAUCAUGAAAAAAACAUGAGGAUCACCCAUGUGCAGGAAAACUGCAUAUGAGAAGGCAGAUAGAUUGG
apparent Kd [3]: 736 nM | apparent Kd [4]: 28.9 nM

UACAUUACUGAGAAGGGAUACAUAUAAUUUUAGUCAGGAUAUCGAUACAGUGCAGCAUGAGGACAUGAGGAUCACCCAUGUAUU
apparent Kd [3]: 24.4 nM | apparent Kd [4]: 19.5 nM

UACCUGAGGCAAAGCUUUAGGUAUACAUGAGGAUCACCCAUGUAGGAUAUGGUAGGCCUUGCUUACCAGAAGGACAUGUUAAUU
apparent Kd [1]: 23.5 nM | apparent Kd [2]: 76.1 nM

UACCUGAGGCAAAGCUUUAGGUAUACAUGAGGAUCACCCAUGUAGGAUAUGGUAGGCUUUGCUUACCAGAAGGACAUGUAAAUU
apparent Kd [1]: 20.5 nM | apparent Kd [2]: 67.8 nM

UACCUGAGGCUUUGCUUUAGGCUUACAUGAGGAUCACCCAUGUAGGAUAUGGUAGGCAAAGCUUACCAGAAGGACAUGGAAAUU
apparent Kd [1]: 19 nM | apparent Kd [2]: 66.6 nM

UACGCGUAGGAGAAGGGCCCACUAUAGGGUAAGUGCUGUUCUCACAUGAGGAUCACCCAUGUGCGGCAGGAUAUCCACGCGUGC
apparent Kd [1]: 11.6 nM | apparent Kd [2]: 66.7 nM

UACGUUCUACGCGACAUGAGGAUCACCCAUGUUAGCCGAUCACAGGAUAUGUUGGAGCCGGUCGAACAGAAGGGUGAGUCUGCU
apparent Kd [3]: 38.8 nM | apparent Kd [4]: 38.9 nM

UACUUGUCAGGAUAUCUUACAUUAACAUCGUAGUUACCGUUGGAGAAGGGACAUGAGGAUCACCCAUGUUUGGC
apparent Kd [1]: 32 nM | apparent Kd [2]: 54.9 nM

UAGAAGUCAGGAUAUCCAGCUCGUCACUUGCGUGAUGAGUUGGAGAAGGGACAUGAGGAUCACCCAUGUAAAGC
apparent Kd [1]: 53.7 nM | apparent Kd [2]: 46.5 nM

UAGAAGUCAGGAUAUCCAUGGCGGCACUUGCGUGGUGGCGUGGAGAAGGGACAUGAGGAUCACCCAUGUAAAGA
apparent Kd [1]: 54.4 nM | apparent Kd [2]: 42 nM

UAGACCGAUGUUAGGAUAUCUGGUCGAGAAAGAAAAGAGAAGGAACAUGAGGAUCACCCAUGUACCCGGGUAAC
apparent Kd [1]: 15 nM | apparent Kd [2]: 19.2 nM

UAGAUGGCUCAGGAUAUUUGCCAACUAACUCGCGAAGAAGGGAGCACAUGAGGAUCACCCAUGUGAUCGAACGG
apparent Kd [1]: 18.8 nM | apparent Kd [2]: 45.6 nM

UAGCUCCAUGUGAGGAUAUAGACUCGGACCCGGGAUUAGAAGGUACAUGAGGAUCACCCAUGUAUCCAACUUGU
apparent Kd [1]: 15.3 nM | apparent Kd [2]: 16.6 nM

UAGGACUACGUAGGAUAUGUAGGAUAUUCCUACAUGAGGAUCACCCAUGUUAGCAUGUAAGUAGGACAGAAGGACGUGGUAAAU
apparent Kd [3]: 695 nM | apparent Kd [4]: 79.9 nM

UAGUAUAAGGGCAUUAAACAUGAGGAUCACCCAUGUACGAUAGAGGAUAUGCAUUUCAGUUUAGAGUAGAAGGUUAGAGAAUUU
apparent Kd [1]: 42.1 nM | apparent Kd [2]: 42.9 nM

UAGUUUUAGCGAGGAUAUCGUAUGUUUAAUUUUUUAUAUUGUUUACAUGAGGAUCACCCAUGUUACGAGAAGGCGCAUGGGAUU
apparent Kd [3]: 388 nM | apparent Kd [4]: 100 nM

UAUAAUACAUAGGAUAUCGAAUAAAUCAUUUAACGAGAAGGAUGAACAUGAGGAUCACCCAUGUGGUAUCAUGG
apparent Kd [1]: 263 nM | apparent Kd [2]: 241 nM

UAUACUUACGAAGGAUAUGGUUACAUGAGGAUCACCCAUGUAUGUAUAUUGAUCUAGUAUUUUAACCAGAAGGUCGUGAGUAUA
apparent Kd [1]: 65.5 nM | apparent Kd [2]: 53.4 nM

UAUAGGCUAGGAUAUACAACACUUGGUUCAGAUGUUUGAAGACAUGAGGAUCACCCAUGUAGAAGGAGCAUUCA
apparent Kd [1]: 33.5 nM | apparent Kd [2]: 76.3 nM

UAUAUAAUUAAGAGCUGGAACUCAACAUGAGGAUCACCCAUGUAGGAUAUCAGCACGAUAAGUGCUGAGAAGGACUACCAGCUC
apparent Kd [1]: 18.2 nM | apparent Kd [2]: 20.4 nM

UAUAUAAUUAAGAGCUGGCUCAAAACAUGAGGAUCACCCAUGUAGGAUAUCAGCACGAUAAGUGCUGAGAAGGACAUCCAGCUC
apparent Kd [1]: 16.9 nM | apparent Kd [2]: 24.5 nM

UAUAUAUAAUAUAUUAACAUGAGGAUCACCCAUGUCGCUAGACAGGAUAUAUUUAAUAUUAUAAAGUAGAAGGGUCAUAUAAUU
apparent Kd [3]: 50.5 nM | apparent Kd [4]: 64.8 nM

UAUAUAUAGUAAGGAUAUGUAAUCAUUUUAUAAACAGAAGGUACUGACAUGAGGAUCACCCAUGUUUUAGUGUGGGCAUGUAGA
apparent Kd [1]: 86.4 nM | apparent Kd [2]: 141 nM

UAUAUAUAGUAAGGAUAUGUAUAUAUUUUAUAAACAGAAGGUACUGACAUGAGGAUCACCCAUGUUUUAGUGUGGGCAUGUAGA
apparent Kd [1]: 72.1 nM | apparent Kd [2]: 109 nM

UAUAUAUAGUAAGGAUAUGUAUAUAUUUUAUUAACAGAAGGUACUGACAUGAGGAUCACCCAUGUUUUAGUGUGGGCAUGUAGA
apparent Kd [1]: 76.7 nM | apparent Kd [2]: 100 nM

UAUAUAUAGUAAGGAUAUGUAUUUGUUUUAUAAACAGAAGGUACUGACAUGAGGAUCACCCAUGUUUUAGUGUGGGCAUGUAGA
apparent Kd [1]: 39.5 nM | apparent Kd [2]: 41.4 nM

UAUAUGUCAGGAUAUCGAUUGGAACGGAAUUCGGUUCUGGUUGAGAAGGGACAUGAGGAUCACCCAUGUUUUUC
apparent Kd [1]: 36.2 nM | apparent Kd [2]: 222 nM

UAUAUUAUUAUAGGAUAUGGAUACGAUGCGUAUCCAGAAGGGUGAUUAUAAUAUAAUCUAUACAUGAGGAUCACCCAUGUUUAU
apparent Kd [3]: 303 nM | apparent Kd [4]: 73.9 nM

UAUGACAUGAGGAUCACCCAUGUCAGCGAGAAAUGAGAGUCACAGGAUAUGUUUUCGGCCGGCAGACAGAAGGGUGACCCUCAG
apparent Kd [3]: 7.21 nM | apparent Kd [4]: 6.89 nM

UAUGGUAAAGUCAGGAUAUACGUACAUCGUUCUAGGUAGAAGGGACAUGAGGAUCACCCAUGUAUGGUAGUGUU
apparent Kd [1]: 106 nM | apparent Kd [2]: 107 nM

UAUGUCUUUGUGAGGAUAUACUUUGUUUGGUCGUAGUAGAAGGCACAUGAGGAUCACCCAUGUAGAUUUUUGGU
apparent Kd [1]: 23.1 nM | apparent Kd [2]: 36.1 nM

UAUUAAAACGAGAAGGGAGUACAUGAGGAUCACCCAUGUGCCUCAUAAUACUCAGGAUAUCGUGAUUGGGUCACCAGCUGGGUG
apparent Kd [1]: 509 nM | apparent Kd [2]: 29.3 nM

UAUUCAUACGAAGGAUAUGGUUACAUGAGGAUCACCCAUGUAUGUAUAUUGAUCUAGUUAUUUAACCAGAAGGUCGAAUAUAAA
apparent Kd [1]: 35.4 nM | apparent Kd [2]: 72.6 nM

UAUUUAAUCAUAGGAUAUAGUGUGAAAUUUGGACUAGAAGGAUGUAACAUGAGGAUCACCCAUGUGGUAAGUGGGACACAGUGA
apparent Kd [3]: 106 nM | apparent Kd [4]: 177 nM

UAUUUUAACUAAGGAUAUCUGUAUUAUGUAGAAACAUGAGGAUCACCCAUGUUCUUGAUAUUAUAGGAGAAGGUAGAUGAAUAA
apparent Kd [3]: 6.6 nM | apparent Kd [4]: 5.72 nM

UCAAGUAUGUAGGAUAUCGAUGUCUUCGGACAUCGAGAAGGACGUACAUGAGGAUCACCCAUGUAACUUGCAUG
apparent Kd [1]: 60.5 nM | apparent Kd [2]: 37.4 nM

UCACGGGACUAAGGAUAUACAUGAUCCAUUUUUGUAGAAGGUAGAAUGUUAGAUCAUAAACUAAACAUGAGGAUCACCCAUGUU
apparent Kd [1]: 23.5 nM | apparent Kd [2]: 22.5 nM

UCACGGGAUUGAGGAUAUAUAUUAAUUUUUUUUAUAGAAGGCAAAUUGUUAGAUUAUUCACUAUACAUGAGGAUCACCCAUGUU
apparent Kd [1]: 29.3 nM | apparent Kd [2]: 26.6 nM

UCAGGCUUCGAGAAGGACAUGAGGAUCACCCAUGUGCGUGUGAAGCAGCCAAAAGGCUGCAUCAUGUAGGAUAUCGGAGUCUGC
apparent Kd [1]: 81.8 nM | apparent Kd [2]: 552 nM

UCAGGCUUCGAGAAGGACAUGAGGAUCACCCAUGUGCGUGUGAAGCAGCCGUGAGGCUGCAUCAUGUAGGAUAUCGGAGUCUGG
apparent Kd [1]: 74 nM | apparent Kd [2]: 583 nM

UCAGUAGAGUCAGGAUAUACGAAAGUAGAUCCUUACAUGAGGAUCACCCAUGUAGAAGGGACUCUACUGUAAGUCGGAAACGAC
apparent Kd [1]: 14.1 nM | apparent Kd [2]: 69.1 nM

UCAUAAAAGAUCCUAUUUAUCUACAUGAGGAUCACCCAUGUGCAGGAUAUGCUAUAUUUAAUAAAGCAGAAGGGCAAUAACCGC
apparent Kd [1]: 127 nM | apparent Kd [2]: 309 nM
